Data on two molecules can be found in ChEMBL document CHEMBL5154824, “Design and synthesis of multifunctional microtubule targeting agents endowed with dual pro-apoptotic and anti-autophagic efficacy” (Eur J Med Chem, 2022).

What is called IC50 is the concentration needed to halve the response being measured. As a reminder, the EC50 is the concentration at which the effect is half-maximal. A word on the inhibition: it is the drop in the measured response relative to a control, in per cent.

Active and inactive are the calls of the source. No cut-off for these calls is given here.

Data set [1] deals with KYSE-520 cell line. Briefly: Cytotoxicity against human KYSE520 cells assessed as inhibition of cell growth measured after 48 hrs by alamar blue viability assay. It is filed as functional, cell-based. As to conditions: KYSE-520, 48 h. Summed up: (§1)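 KYSE-520 oesophageal cells were exposed to at least 8 increasing concentrations for 48 h or 72 h. Viability was read out to give IC50, as the mean ± SD of at least three independent experiments.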
(In general: The colour change of resazurin is a common sign of viable cells or microbes.)

Data set [2] in a line: Cytotoxicity against human Primary oral epithelial cells assessed as inhibition of cell growth measured after 24 hrs by neutral red uptake assay. It is filed as toxicity, cell-based. The procedure, abridged: (§2)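 Neutral red uptake viability test. NIH3T3 fibroblasts or primary human oral epithelial cells were exposed to compound at 0.1 to 120 μM. EC50 was derived, with SD below 5%.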

Data set [3] is described as follows: Cytotoxicity against human TR146 cells assessed as reduction in cell viability measured after 48 hrs by alamar blue viability assay. The class given is functional, cell-based. As to conditions: TR146, 48 h. Summed up: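 Oral squamous carcinoma cells were exposed for 48 h to at least 8 increasing concentrations. Viability was read by AlamarBlue. IC50 is the concentration that halves viability, taken as the mean ± SD of at least three independent experiments.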

Another data set concerns OE19. As to the kind of experiment: Cytotoxicity against human OE19 cells assessed as inhibition of cell growth measured after 72 hrs by MTT assay. As to conditions: OE19, 72 h. It is filed as functional, cell-based. Summed up: (§3)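 Oesophageal adenocarcinoma lines were exposed to at least 8 increasing concentrations for 72 h. Viability was measured by MTT. IC50 is the mean ± SD of at least three independent experiments.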

The subject of data set [4] is HeLa. Briefly: Cytotoxicity against human HeLa cells assessed as inhibition of cell growth measured after 48 hrs by MTT assay. It is filed as functional, cell-based. The procedure, abridged: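 MTT assay. Cells were exposed for 48 h to increasing concentrations of compound. Ovarian A2780 was paired with its P-gp-overexpressing A2780AD counterpart, and HeLa with HeLa β3, which overexpresses the tubulin β3 isotype. IC50 is the mean ± SD of three independent experiments.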
(In general: Tetrazolium assays rely on reduction of a dye to a coloured formazan, in cell work by metabolically active cells.)

For the next data set, the system named is HL-60. As to the kind of experiment: Induction of autophagy in human HL-60 cells assessed as increase in p62 protein level at 10 uM […] by Immunoblotting analysis. It is filed as functional, cell-based. Background: Immunoblotting shows a protein as a band on a membrane.
The target of a further data set is Tubulin (Homo sapiens) (UniProt P68371+Q9H4B7+P0DPH7+P68366+Q13509+Q71U36+P04350+Q3ZCM7+P07437+P68363+Q9BQE3+Q6PEY2+Q13885+Q9BVA1+Q9BUF5). Briefly: Inhibition of tubulin (unknown origin) assembly measured at 5 uM by fluorescence assay. The class given is protein-complex assay.
Another data set has as its system NIH3T3. Briefly: Cytotoxicity against mouse NIH3T3 cells assessed as inhibition of cell growth measured after 24 hrs by neutral red uptake assay. The class given is functional, cell-based. To be noted: NIH3T3, 24 h. Summed up:
as §2

Data set [5] concerns the target Nuclear factor NF-kappa-B complex (Homo sapiens) (UniProt Q00653+P19838+Q04206). As to the kind of experiment: Inhibition of NF-kappaB phosphorylation in human HL-60 cells at 10 uM measured after 2 hrs by Immunoblotting analysis. The class given is cell-based. The procedure, abridged:
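HL-60 cells were treated at 10 μM or with DMSO vehicle for 2 h. Phospho-NF-κB and phospho-Erk1/2 were immunoblotted and quantified by densitometry relative to β-tubulin. Data are mean ± SD (n = 2), analysed by one-way ANOVA.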

Data set [6] can be described thus: Mutagenicity in Salmonella typhimurium TA98 in presence of rat liver S9 fraction at 0.3 to 60 uM by AMES test. The class given is toxicity, subcellular. As to conditions: salmonella enterica subsp. enterica serovar typhimurium, s9, 60 µM; dose 0.3-60 µM.
The subject of data set [7] is HeLa. As to the kind of experiment: Induction of morphological changes in human HeLa cells assessed as increase in actin stress fibres at 10 uM incubated for 3 hrs by phalloidin staining based laser scanning confocal microscopic analysis. The class given is functional, cell-based. The procedure, abridged: (§4)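 HeLa cells in growth medium were treated at 1 or 10 μM, with BafA1 300 nM as reference, for 3 h. Cells were fixed in 4% PFA, stained with anti-GM130 for the Golgi and AF647-phalloidin for actin, and imaged by laser scanning confocal microscopy.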

A short description of data set [8]: Cytotoxicity against human SKGT4 cells assessed as inhibition of cell growth measured after 72 hrs by MTT assay. It is filed as functional, cell-based. To be noted: SKGT4, 72 h. The procedure, abridged:
as §3

A short description of data set [9]: Cytotoxicity against human FLO-1 cells assessed as inhibition of cell growth measured after 72 hrs by MTT assay. As to conditions: FLO-1, 72 h. It is filed as functional, cell-based. Summed up: as §3
Data set [10] concerns HeLa. Briefly: Induction of autophagy in human HeLa cells assessed as increase in number of autophagosomes formation at 10 uM measured after 3 hrs by immunofluorescence based laser scanning confocal microscopic analysis. It is filed as functional, cell-based. Summed up:
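HeLa cells in growth medium were treated at 1 or 10 μM, with BafA1 300 nM as reference, for 3 h. Cells were fixed in ice-cold methanol, immunostained for LC3 (autophagosomes) and LAMP1, and imaged by laser scanning confocal microscopy.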

A short description of data set [11]: Metabolic stability in human liver microsomes assessed as apparent decay constant by HPLC analysis. The class given is ADME, Microsome. The procedure, abridged:
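Compound incubated with human liver microsomes plus an NADPH-generating system. Log % of compound recovered (100% at 0 min) was plotted against incubation time and fitted to a monoexponential decay. Controls were boiled microsomes, or microsomes without NADPH-GS, at 37 °C for 60 min.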

In the next data set the test system is OE33. Briefly: Cytotoxicity against human OE33 cells assessed as inhibition of cell growth measured after 72 hrs by MTT assay. As to conditions: OE33, 72 h. The class given is functional, cell-based. Summed up:
as §3

In the next data set the test system is TR146. As to the kind of experiment: Induction of apoptosis in human TR146 cells assessed as increase in apoptotic cells at 0.5 uM after 48 hrs by Annexin V-FITC/PI staining based flow cytometry method. It is filed as functional, cell-based. The procedure, abridged:
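Ca9.22 or TR146 cells were seeded at 30×10^4 cells/mL and treated with 500 nM compound or 1% EtOH (v/v) vehicle for 48 h. Annexin V/PI staining was read by flow cytometry, gating 10,000 cells on vehicle-treated cells. Data are mean ± SEM (n = 3).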

Data set [12] relates to KYSE-520 cell line. As to the kind of experiment: Cytotoxicity against human KYSE520 cells assessed as inhibition of cell growth measured after 72 hrs by alamar blue viability assay. It is filed as functional, cell-based. To be noted: KYSE-520, 72 h. The procedure, abridged: as §1
For a further data set, the system named is SCC-4. As to the kind of experiment: Induction of autophagy in human SCC-4 cells assessed as increase in LC3-II to LC3-I ratio at 10 uM incubated for 30 mins in presence of EBSS followed by compound addition and measured after 3 hrs by Western blot analysis. The class given is functional, cell-based. Summed up:
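SCC4 cells were pre-incubated with or without EBSS for 30 min, then given 10 μM compound, with 10 μM chloroquine as reference, for 3 h. LC3-I/II was assessed by Western blot with GAPDH loading control. The LC3-II/LC3-I ratio came from densitometry, as mean ± SEM of four experiments, with an unpaired one-tailed t-test.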

A short description of data set [13]: Mutagenicity in Salmonella typhimurium TA98 in absence of rat liver S9 fraction at 0.3 to 60 uM by AMES test. The class given is toxicity. To be noted: salmonella enterica subsp. enterica serovar typhimurium, s9, 60 µM; dose 0.3-60 µM.
The nature of data set [14]: Cytotoxicity against human MFD-1 cells assessed as inhibition of cell growth measured after 72 hrs by MTT assay. The class given is functional, cell-based. To be noted: MFD-1, 72 h. The procedure, abridged: as §3
The target of the next data set is Albumin (Bos taurus, UniProt P02769). As to the kind of experiment: Binding affinity to bovine serum albumin assessed as increase in fluorescence intensity. To be noted: cattle. Summed up: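 Saturation assay: compound fixed at 1 μM was incubated with increasing amounts of BSA. Fluorescence was read with excitation at 350 nm and emission at 450 nm in a plate reader.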
Chain of Albumin (P02769 whole entry): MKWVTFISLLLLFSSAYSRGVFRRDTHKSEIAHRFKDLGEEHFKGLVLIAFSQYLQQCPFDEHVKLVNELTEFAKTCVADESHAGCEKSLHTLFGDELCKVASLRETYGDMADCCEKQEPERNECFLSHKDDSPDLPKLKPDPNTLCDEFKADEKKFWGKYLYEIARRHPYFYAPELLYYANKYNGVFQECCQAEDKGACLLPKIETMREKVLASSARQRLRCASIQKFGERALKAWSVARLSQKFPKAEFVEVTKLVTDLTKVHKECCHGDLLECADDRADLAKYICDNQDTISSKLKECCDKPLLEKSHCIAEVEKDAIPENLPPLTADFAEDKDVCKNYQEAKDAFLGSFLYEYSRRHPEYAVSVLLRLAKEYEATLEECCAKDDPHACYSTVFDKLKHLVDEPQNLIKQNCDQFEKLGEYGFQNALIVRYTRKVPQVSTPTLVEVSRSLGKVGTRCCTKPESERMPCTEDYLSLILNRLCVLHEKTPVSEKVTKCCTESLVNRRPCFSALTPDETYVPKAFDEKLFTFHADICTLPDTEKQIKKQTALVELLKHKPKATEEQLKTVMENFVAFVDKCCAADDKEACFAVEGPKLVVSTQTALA

The test system of data set [15] is HeLa. Briefly: Induction of morphological changes in human HeLa cells assessed as effect on actin cytoskeleton at 10 uM incubated for 3 hrs by phalloidin staining based laser scanning confocal microscopic analysis. It is filed as functional, cell-based. Summed up: as §4
Data set [16] deals with HeLa. As to the kind of experiment: Induction of morphological changes in human HeLa cells assessed as cell rounding at 10 uM incubated for 3 hrs by phalloidin staining based laser scanning confocal microscopic analysis. The class given is functional. The procedure, abridged: as §4

Chain of Nuclear factor NF-kappa-B complex (Homo sapiens) (P19838 whole entry, looked up): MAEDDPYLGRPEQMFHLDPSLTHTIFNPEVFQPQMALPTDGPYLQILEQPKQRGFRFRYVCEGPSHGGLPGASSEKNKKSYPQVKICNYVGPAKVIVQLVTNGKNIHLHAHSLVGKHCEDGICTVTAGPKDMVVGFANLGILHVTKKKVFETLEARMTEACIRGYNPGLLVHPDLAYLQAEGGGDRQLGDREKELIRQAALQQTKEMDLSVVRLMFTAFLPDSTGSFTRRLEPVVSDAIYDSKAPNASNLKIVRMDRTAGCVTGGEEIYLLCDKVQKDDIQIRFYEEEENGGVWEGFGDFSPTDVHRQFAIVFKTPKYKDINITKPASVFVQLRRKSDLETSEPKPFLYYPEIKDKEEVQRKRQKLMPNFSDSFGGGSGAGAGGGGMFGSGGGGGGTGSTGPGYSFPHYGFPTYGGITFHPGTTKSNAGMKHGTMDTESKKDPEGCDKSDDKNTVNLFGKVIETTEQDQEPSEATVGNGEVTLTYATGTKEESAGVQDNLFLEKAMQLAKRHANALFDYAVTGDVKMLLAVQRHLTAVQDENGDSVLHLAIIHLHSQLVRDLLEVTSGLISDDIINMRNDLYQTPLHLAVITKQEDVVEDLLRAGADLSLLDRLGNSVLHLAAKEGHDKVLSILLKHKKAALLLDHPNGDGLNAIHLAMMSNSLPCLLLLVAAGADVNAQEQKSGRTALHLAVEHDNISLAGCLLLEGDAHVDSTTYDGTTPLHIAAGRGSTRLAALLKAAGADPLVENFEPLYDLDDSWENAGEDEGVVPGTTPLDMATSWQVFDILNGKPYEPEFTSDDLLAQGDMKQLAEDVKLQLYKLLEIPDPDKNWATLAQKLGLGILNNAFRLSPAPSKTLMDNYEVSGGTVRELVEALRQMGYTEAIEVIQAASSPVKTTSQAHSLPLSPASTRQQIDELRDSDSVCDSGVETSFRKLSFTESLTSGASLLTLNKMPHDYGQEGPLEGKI
Chain of Nuclear factor NF-kappa-B complex (Homo sapiens) (Q00653 whole entry, looked up): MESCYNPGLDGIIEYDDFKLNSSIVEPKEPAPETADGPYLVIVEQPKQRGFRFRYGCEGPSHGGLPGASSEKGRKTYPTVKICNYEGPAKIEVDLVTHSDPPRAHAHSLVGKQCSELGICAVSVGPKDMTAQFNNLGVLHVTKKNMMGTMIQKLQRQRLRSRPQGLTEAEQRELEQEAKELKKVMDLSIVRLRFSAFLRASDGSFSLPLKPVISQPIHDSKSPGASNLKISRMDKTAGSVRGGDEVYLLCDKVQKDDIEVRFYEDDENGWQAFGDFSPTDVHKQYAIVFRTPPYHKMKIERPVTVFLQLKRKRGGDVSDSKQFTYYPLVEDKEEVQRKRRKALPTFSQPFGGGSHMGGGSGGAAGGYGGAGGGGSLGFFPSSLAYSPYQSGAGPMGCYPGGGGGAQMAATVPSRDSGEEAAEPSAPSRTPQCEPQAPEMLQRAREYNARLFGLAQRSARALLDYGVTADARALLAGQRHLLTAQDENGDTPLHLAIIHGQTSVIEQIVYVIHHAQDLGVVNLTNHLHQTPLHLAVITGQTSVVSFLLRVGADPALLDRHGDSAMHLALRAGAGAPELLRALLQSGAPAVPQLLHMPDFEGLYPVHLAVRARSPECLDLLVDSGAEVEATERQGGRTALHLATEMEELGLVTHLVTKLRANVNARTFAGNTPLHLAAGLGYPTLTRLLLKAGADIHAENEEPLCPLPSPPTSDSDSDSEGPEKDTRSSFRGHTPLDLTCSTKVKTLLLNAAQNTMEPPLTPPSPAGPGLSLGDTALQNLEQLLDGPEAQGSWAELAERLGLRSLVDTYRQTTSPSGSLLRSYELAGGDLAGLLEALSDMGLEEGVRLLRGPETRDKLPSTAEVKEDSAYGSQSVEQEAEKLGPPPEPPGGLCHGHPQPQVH
Chain of Nuclear factor NF-kappa-B complex (Homo sapiens) (Q04206 whole entry, looked up): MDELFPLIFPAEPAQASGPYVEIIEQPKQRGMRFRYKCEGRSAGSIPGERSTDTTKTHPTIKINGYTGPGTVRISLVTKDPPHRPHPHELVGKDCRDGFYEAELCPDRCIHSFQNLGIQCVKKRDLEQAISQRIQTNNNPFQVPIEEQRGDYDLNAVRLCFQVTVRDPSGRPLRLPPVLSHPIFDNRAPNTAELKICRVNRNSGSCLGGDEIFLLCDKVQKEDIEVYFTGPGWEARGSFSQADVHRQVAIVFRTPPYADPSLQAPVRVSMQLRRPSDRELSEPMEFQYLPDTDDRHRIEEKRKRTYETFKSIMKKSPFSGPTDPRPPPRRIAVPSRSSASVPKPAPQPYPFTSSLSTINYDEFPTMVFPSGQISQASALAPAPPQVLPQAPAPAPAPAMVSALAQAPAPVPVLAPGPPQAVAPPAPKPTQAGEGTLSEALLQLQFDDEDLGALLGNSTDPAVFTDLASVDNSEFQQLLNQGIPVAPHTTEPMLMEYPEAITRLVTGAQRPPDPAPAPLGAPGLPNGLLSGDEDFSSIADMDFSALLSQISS

Regarding `CN1CCN(C(=O)OC2=C(c3cccc4ncccc34)Oc3cc4ccccc4cc3-n3cccc32)CC1`, the IC50 came out at 3600 nM in the data set on KYSE-520 cell line [1]; 880 nM in data set [3]; 730 nM in the data set with OE19; 469 nM in the data set on HeLa [4]; 550 nM in data set [8]; 400 nM in data set [9]. Also, the IC50 was 400 nM in the data set with OE33, 1680 nM in the data set with KYSE-520 cell line [12] and 1210 nM in [14]. The EC50 at 24 h in [2] amounted to 45000 nM. Moreover, the result in the data set with HL-60, in the data set on HeLa [7], in the data set with HeLa [10], with TR146 and with SCC-4 was Active. This molecule gave an inhibition against Tubulin (Homo sapiens) of 100%. Besides, in the data set on NIH3T3, the EC50 was 450 nM. In data set [5], the inhibition result was “Active”. For the same molecule, the Activity result was “Non-Toxic” in [6], “Non-Toxic” in data set [13] and “Active” at Albumin. Besides, the k el in data set [11] is 0.000367 s⁻¹.

As to `O=C(OC1=C(c2cccc3ncccc23)Oc2cc3ccccc3cc2-n2cccc21)C1CCNCC1`, the IC50 with KYSE-520 cell line [1] came to 1680 nM; in data set [3], 4500 nM; with OE33 it was 1930 nM; with KYSE-520 cell line [12], 890 nM. In addition, the EC50 at 24 h in data set [2] was found to be 45000 nM. In addition, the outcome in the data set on HeLa [15], with HL-60, with HeLa [16] and in the data set on SCC-4 was Active. In the data set with NIH3T3, the EC50 stood at 600 nM. In addition, the inhibition entry in data set [5] is “Active”. For the same molecule, the Activity entry in data set [6] and in data set [13] was “Non-Toxic” in each case. For the same molecule, in [11], the k el is 0.000127 s⁻¹.
